Measured values from ChEMBL document CHEMBL2434829, “Synthesis of new andrographolide derivatives and evaluation of their antidyslipidemic, LDL-oxidation and antioxidant activity” (2013).
The source made the active and inactive calls. The calls are words filed in the database; no cut-off is given here.

Experiments:
[1] = Antioxidant activity assessed as reduction of LDL-oxidation at 200 ug/ml after 1 hr by TBARS assay in presence of Cu 2+ relative to control; assay type: functional; parameters: scale not given: the % may be the effect or the level left; details: in the assay text read “after 16 hr” for “after 1 hr”
Outline: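 LDL obtained by ultracentrifugation of serum from overnight-fasted normolipemic donors, dialyzed against 150 mM NaCl with 0.02% EDTA under N2, purity checked by PAGE. LDL 0.71 mg with CuCl2·2H2O 10 µM, compound at 200 µg/mL, in 50 mM PBS pH 7.4 for 16 h at 37 °C. Lipid peroxides read as TBARS after heating with SDS, acetic acid and 0.8% TBA for 1 h in boiling water.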

[2] = Antioxidant activity assessed as reduction of microsomal lipid per-oxidation level by measuring formation of malondialdehyde at 200 ug/ml after 90 mins by spectrophotometric analysis relative to control; assay type: functional; parameters: scale not given: the % may be the effect or the level left
[3] = Antioxidant activity assessed as decrease in hydroxyl radicals level by measuring formation of malondialdehyde at 200 ug/ml after 90 mins by spectrophotometric analysis relative to control; assay type: functional; parameters: scale not given: the % may be the effect or the level left
Outline: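 Hydroxyl radicals generated without enzyme from deoxyribose 2.8 mM, FeSO4·7H2O 2 mM, sodium ascorbate 2.0 mM and H2O2 2.8 mM in 50 mM KH2PO4 pH 7.4. Compound at 200 µg/mL. Incubated 37 °C for 90 min. Mannitol as standard.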

[4] = Antioxidant activity assessed as decrease in superoxide anions level by measuring formation of formazone at 200 ug/ml after 30 mins by spectrophotometric analysis relative to control; assay type: functional; parameters: scale not given: the % may be the effect or the level left
Outline: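 Superoxide made enzymatically with xanthine ([…]), xanthine oxidase (0.04 U) and nitroblue tetrazolium (320 µM) in 100 mM phosphate buffer pH 8.2. Compound at 200 µg/mL, sonicated in buffer. Incubated 37 °C for 30 min, stopped with glacial acetic acid, formazan read spectrophotometrically. Allopurinol as standard.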

Rattus norvegicus [5] = assay: Antidyslipidemic activity in Charles foster rat assessed as increase in triton WR-1339-reduced lipoprotein lipase level in liver at 100 mg/kg, po relative to triton-treated rat; assay type: functional, organism-based; parameters: dose 100 mg/kg
Outline: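 Rats given triton WR-1339 (400 mg/kg i.p.) with oral test agent in gum acacia, 6 per group. Liver homogenized 10% w/v in cold 100 mM phosphate buffer pH 7.2 and assayed for total lipoprotein lipase lipolytic activity. Mean ± SD.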

Rattus norvegicus [6] = assay: Antidyslipidemic activity in Charles foster rat assessed as increase in triton WR-1339-reduced HDL cholesterol level in plasma at 100 mg/kg, po after 18 hrs by poly anionic precipitation method relative to triton-treated rat; assay type: functional, organism-based; parameters: dose 100 mg/kg
Outline: (§1)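 Male adult Charles Foster rats (200–225 g), 6/group. Triton WR-1339 400 mg/kg i.p.; test agent in gum acacia suspension in water given orally together with triton, diet withdrawn. After 18 h, blood drawn from retro-orbital sinus into EDTA tubes under thiopentone anaesthesia. Plasma split into VLDL, LDL and HDL by polyanionic precipitation, then cholesterol measured. Mean ± SD.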

Rattus norvegicus [7] = assay: Antidyslipidemic activity in Charles foster rat assessed as decrease in triton WR-1339-induced VLDL cholesterol level in plasma at 100 mg/kg, po after 18 hrs by poly anionic precipitation method relative to triton-treated rat; assay type: functional, organism-based; parameters: dose 100 mg/kg; outline: as §1
Rattus norvegicus [8] = assay: Antidyslipidemic activity in Charles foster rat assessed as increase in triton WR-1339-reduced post heparin lipolytic activity level in plasma at 200 mg/kg, po after 18 hrs by spectrophotometric analysis relative to triton-treated rat; assay type: functional; parameters: scale not given: the % may be the effect or the level left
Outline: (§2)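 Triton WR-1339 hyperlipidemia in male Charles Foster rats: 400 mg/kg i.p. plus oral dose in gum acacia vehicle, fasted, 6 rats/group. Plasma taken 18 h later from retro-orbital blood. Post-heparin lipolytic activity measured spectrophotometrically as nmol free fatty acids formed/h/ml plasma. Percent change against triton-only rats; mean ± SD.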

Rattus norvegicus [9] = assay: Antidyslipidemic activity in Charles foster rat assessed as decrease in triton WR-1339-induced triglyceride level in plasma at 200 mg/kg, po after 18 hrs relative to triton-treated rat; assay type: functional; parameters: scale not given: the % may be the effect or the level left
Outline: (§3)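 Male adult Charles Foster rats (200–225 g), six per group. Triton WR-1339 400 mg/kg i.p., with test agent given orally at the same time as a gum acacia suspension in water; food withdrawn. Controls received vehicle. At 18 h, retro-orbital EDTA blood taken and centrifuged 2500 × g for 10 min at 4 °C. Plasma diluted 1:3 in saline; TC, PL and TG read enzymatically on an autoanalyzer. Percent change against triton group.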

Rattus norvegicus [10] = assay: Antidyslipidemic activity in Charles foster rat assessed as decrease in triton WR-1339-induced phospholipid level in plasma at 200 mg/kg, po after 18 hrs relative to triton-treated rat; assay type: functional; parameters: scale not given: the % may be the effect or the level left; outline: as §3
Rattus norvegicus [11] = assay: Antidyslipidemic activity in Charles foster rat assessed as decrease in triton WR-1339-induced total cholesterol level in plasma at 200 mg/kg, po after 18 hrs relative to triton-treated rat; assay type: functional; parameters: scale not given: the % may be the effect or the level left; outline: as §3
Rattus norvegicus [12] = assay: Antidyslipidemic activity in Charles foster rat assessed as increase in triton WR-1339-reduced post heparin lipolytic activity level in plasma at 150 mg/kg, po after 18 hrs by spectrophotometric analysis relative to triton-treated rat; assay type: functional; parameters: scale not given: the % may be the effect or the level left; outline: as §2
Rattus norvegicus [13] = assay: Antidyslipidemic activity in Charles foster rat assessed as decrease in triton WR-1339-induced triglyceride level in plasma at 150 mg/kg, po after 18 hrs relative to triton-treated rat; assay type: functional; parameters: scale not given: the % may be the effect or the level left; outline: as §3
Rattus norvegicus [14] = assay: Antidyslipidemic activity in Charles foster rat assessed as decrease in triton WR-1339-induced phospholipid level in plasma at 150 mg/kg, po after 18 hrs relative to triton-treated rat; assay type: functional; parameters: scale not given: the % may be the effect or the level left; outline: as §3
Rattus norvegicus [15] = assay: Antidyslipidemic activity in Charles foster rat assessed as decrease in triton WR-1339-induced total cholesterol level in plasma at 150 mg/kg, po after 18 hrs relative to triton-treated rat; assay type: functional; parameters: scale not given: the % may be the effect or the level left; outline: as §3
Rattus norvegicus [16] = assay: Antidyslipidemic activity in Charles foster rat assessed as increase in triton WR-1339-reduced post heparin lipolytic activity level in plasma at 50 mg/kg, po after 18 hrs by spectrophotometric analysis relative to triton-treated rat; assay type: functional; parameters: scale not given: the % may be the effect or the level left; outline: as §2
Rattus norvegicus [17] = assay: Antidyslipidemic activity in Charles foster rat assessed as decrease in triton WR-1339-induced triglyceride level in plasma at 50 mg/kg, po after 18 hrs relative to triton-treated rat; assay type: functional; parameters: scale not given: the % may be the effect or the level left; outline: as §3
Rattus norvegicus [18] = assay: Antidyslipidemic activity in Charles foster rat assessed as decrease in triton WR-1339-induced phospholipid level in plasma at 50 mg/kg, po after 18 hrs relative to triton-treated rat; assay type: functional; parameters: scale not given: the % may be the effect or the level left; outline: as §3
Rattus norvegicus [19] = assay: Antidyslipidemic activity in Charles foster rat assessed as decrease in triton WR-1339-induced total cholesterol level in plasma at 50 mg/kg, po after 18 hrs relative to triton-treated rat; assay type: functional; parameters: scale not given: the % may be the effect or the level left; outline: as §3
Rattus norvegicus [20] = assay: Antidyslipidemic activity in Charles foster rat assessed as increase in triton WR-1339-reduced post heparin lipolytic activity level in plasma at 25 mg/kg, po after 18 hrs by spectrophotometric analysis relative to triton-treated rat; assay type: functional; parameters: scale not given: the % may be the effect or the level left; outline: as §2
Rattus norvegicus [21] = assay: Antidyslipidemic activity in Charles foster rat assessed as decrease in triton WR-1339-induced triglyceride level in plasma at 25 mg/kg, po after 18 hrs relative to triton-treated rat; assay type: functional; parameters: scale not given: the % may be the effect or the level left; outline: as §3
Rattus norvegicus [22] = assay: Antidyslipidemic activity in Charles foster rat assessed as decrease in triton WR-1339-induced phospholipid level in plasma at 25 mg/kg, po after 18 hrs relative to triton-treated rat; assay type: functional; parameters: scale not given: the % may be the effect or the level left; outline: as §3
Rattus norvegicus [23] = assay: Antidyslipidemic activity in Charles foster rat assessed as increase in triton WR-1339-reduced post heparin lipolytic activity level in plasma at 100 mg/kg, po after 18 hrs by spectrophotometric analysis relative to triton-treated rat; assay type: functional; parameters: scale not given: the % may be the effect or the level left; outline: as §2
Rattus norvegicus [24] = assay: Antidyslipidemic activity in Charles foster rat assessed as decrease in triton WR-1339-induced triglyceride level in plasma at 100 mg/kg, po after 18 hrs relative to triton-treated rat; assay type: functional; parameters: scale not given: the % may be the effect or the level left; outline: as §3
Rattus norvegicus [25] = assay: Antidyslipidemic activity in Charles foster rat assessed as decrease in triton WR-1339-induced phospholipid level in plasma at 100 mg/kg, po after 18 hrs relative to triton-treated rat; assay type: functional; parameters: scale not given: the % may be the effect or the level left; outline: as §3
Rattus norvegicus [26] = assay: Antidyslipidemic activity in Charles foster rat assessed as decrease in triton WR-1339-induced LDL cholesterol level in plasma at 100 mg/kg, po after 18 hrs by poly anionic precipitation method relative to triton-treated rat; assay type: functional, organism-based; parameters: dose 100 mg/kg; outline: as §1
Rattus norvegicus [27] = assay: Antidyslipidemic activity in Charles foster rat assessed as decrease in triton WR-1339-induced total cholesterol level in plasma at 100 mg/kg, po after 18 hrs relative to triton-treated rat; assay type: functional; parameters: scale not given: the % may be the effect or the level left; outline: as §3
Rattus norvegicus [28] = assay: Antidyslipidemic activity in Charles foster rat assessed as decrease in triton WR-1339-induced total cholesterol level in plasma at 25 mg/kg, po after 18 hrs relative to triton-treated rat; assay type: functional; parameters: scale not given: the % may be the effect or the level left; outline: as §3

| Structure (SMILES) | Activity [1] | Activity [2] | Activity [3] | Activity [4] | Activity (Rattus norvegicus [5]) | Activity (Rattus norvegicus [6]) | Activity (Rattus norvegicus [7]) | Activity (Rattus norvegicus [8]) | Activity (Rattus norvegicus [9]) | Activity (Rattus norvegicus [10]) | Activity (Rattus norvegicus [11]) | Activity (Rattus norvegicus [12]) | Activity (Rattus norvegicus [13]) | Activity (Rattus norvegicus [14]) | Activity (Rattus norvegicus [15]) | Activity (Rattus norvegicus [16]) | Activity (Rattus norvegicus [17]) | Activity (Rattus norvegicus [18]) | Activity (Rattus norvegicus [19]) | Activity (Rattus norvegicus [20]) | also measured |
| --- | --- | --- | --- | --- | --- | --- | --- | --- | --- | --- | --- | --- | --- | --- | --- | --- | --- | --- | --- | --- | --- |
| C=C1CC[C@@H]2[C@](C)(CO)[C@H](O)CC[C@@]2(C)[C@@H]1C/C=C1/C(=O)OC[C@H]1O [ANDROGRAPHOLIDE] | 45% | 38% | 36% | 33% | Active | Active | Active | 18% | 30% | 30% | 29% | 18% | 30% | 29% | 29% | 13% | 21% | 20% | 21% | 10% | Activity (Rattus norvegicus [21]): 15%; Activity (Rattus norvegicus [22]): 12%; Activity (Rattus norvegicus [23]): 16%; Activity (Rattus norvegicus [24]): 28%; Activity (Rattus norvegicus [25]): 26%; Activity (Rattus norvegicus [26]): Active; Activity (Rattus norvegicus [27]): 27%; Activity (Rattus norvegicus [28]): 14% |
| C=C1CC[C@@H]2[C@](C)(COS(=O)(=O)c3ccc(C)cc3)[C@H](O)CC[C@@]2(C)[C@@H]1C/C=C1/C(=O)OC[C@H]1O | 55% | 40% | 46% | 41% | Active | Active | Active | 18% | 37% | 40% | 34% | 18% | 37% | 39% | 34% | 13% | 20% | 22% | 22% | 10% | Activity (Rattus norvegicus [21]): 14%; Activity (Rattus norvegicus [22]): 15%; Activity (Rattus norvegicus [23]): 18%; Activity (Rattus norvegicus [24]): 35%; Activity (Rattus norvegicus [25]): 37%; Activity (Rattus norvegicus [26]): Active; Activity (Rattus norvegicus [27]): 33%; Activity (Rattus norvegicus [28]): 16% |
